Data taken from ChEMBL document CHEMBL2029240 (ACS Med Chem Lett, 2011).
One block for each molecule: values may come before it. Calls of active or inactive are those of the source. The calls are words filed in the database; no cut-off is given here.

Experiments:
[1] = molecular target: T1, C-C chemokine receptor type 2 (Homo sapiens, UniProt P41597); assay: Antagonist activity at CCR2 receptor in human whole blood assessed as inhibition of alexa-tagged MCP-induced effect 30 mins by flow cytometry; assay type: functional, tissue-based
T1 sequence (P41597 whole entry): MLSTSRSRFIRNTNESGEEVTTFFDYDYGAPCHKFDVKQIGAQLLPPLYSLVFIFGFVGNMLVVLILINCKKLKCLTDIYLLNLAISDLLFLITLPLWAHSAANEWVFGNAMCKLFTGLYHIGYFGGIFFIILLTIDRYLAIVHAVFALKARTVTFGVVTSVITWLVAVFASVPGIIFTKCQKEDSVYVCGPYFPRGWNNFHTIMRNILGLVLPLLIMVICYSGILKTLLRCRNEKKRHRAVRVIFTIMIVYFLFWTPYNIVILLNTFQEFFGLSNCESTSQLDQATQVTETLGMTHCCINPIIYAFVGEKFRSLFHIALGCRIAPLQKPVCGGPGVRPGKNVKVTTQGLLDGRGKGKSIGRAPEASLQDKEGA

[2] = molecular target: T1, C-C chemokine receptor type 2
[3] = molecular target: T2, Voltage-gated inwardly rectifying potassium channel KCNH2 (Homo sapiens, UniProt Q12809); assay: Displacement of [3H]dofetilide from human ERG
T2 sequence (Q12809 whole entry): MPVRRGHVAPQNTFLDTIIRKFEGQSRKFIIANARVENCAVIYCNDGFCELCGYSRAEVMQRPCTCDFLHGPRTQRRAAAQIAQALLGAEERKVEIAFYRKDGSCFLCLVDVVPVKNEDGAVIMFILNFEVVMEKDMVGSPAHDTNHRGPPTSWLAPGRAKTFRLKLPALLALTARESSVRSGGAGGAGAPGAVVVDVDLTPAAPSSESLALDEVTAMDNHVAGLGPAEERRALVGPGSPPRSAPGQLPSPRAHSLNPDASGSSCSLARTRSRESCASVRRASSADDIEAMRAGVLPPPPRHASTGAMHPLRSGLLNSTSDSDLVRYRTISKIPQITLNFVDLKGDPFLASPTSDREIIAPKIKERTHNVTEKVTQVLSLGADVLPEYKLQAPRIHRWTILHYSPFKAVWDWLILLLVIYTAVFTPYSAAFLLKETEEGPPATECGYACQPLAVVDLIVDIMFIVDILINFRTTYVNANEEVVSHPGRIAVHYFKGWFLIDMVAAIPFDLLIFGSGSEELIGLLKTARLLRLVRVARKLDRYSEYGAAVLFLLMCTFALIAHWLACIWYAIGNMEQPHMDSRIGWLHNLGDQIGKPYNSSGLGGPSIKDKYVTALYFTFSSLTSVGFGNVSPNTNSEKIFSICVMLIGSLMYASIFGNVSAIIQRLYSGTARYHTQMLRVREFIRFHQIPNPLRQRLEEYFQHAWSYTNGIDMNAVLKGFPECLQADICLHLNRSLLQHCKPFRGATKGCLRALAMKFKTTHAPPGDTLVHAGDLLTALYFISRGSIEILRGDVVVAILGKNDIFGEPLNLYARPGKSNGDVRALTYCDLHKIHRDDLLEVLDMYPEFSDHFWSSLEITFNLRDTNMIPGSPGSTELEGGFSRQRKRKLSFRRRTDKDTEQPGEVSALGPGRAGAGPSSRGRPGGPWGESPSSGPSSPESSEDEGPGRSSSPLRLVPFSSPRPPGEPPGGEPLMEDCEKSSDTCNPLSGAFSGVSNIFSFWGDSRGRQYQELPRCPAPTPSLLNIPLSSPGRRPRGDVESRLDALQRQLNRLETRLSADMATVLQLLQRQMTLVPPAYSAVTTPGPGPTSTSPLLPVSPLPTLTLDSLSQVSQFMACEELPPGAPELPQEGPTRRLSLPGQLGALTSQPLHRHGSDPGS

[4] = molecular target: T3, C-C chemokine receptor type 1 (Homo sapiens) (UniProt P32246); assay: Inhibition of CCR1 at 1 uM
T3 sequence (whole entry): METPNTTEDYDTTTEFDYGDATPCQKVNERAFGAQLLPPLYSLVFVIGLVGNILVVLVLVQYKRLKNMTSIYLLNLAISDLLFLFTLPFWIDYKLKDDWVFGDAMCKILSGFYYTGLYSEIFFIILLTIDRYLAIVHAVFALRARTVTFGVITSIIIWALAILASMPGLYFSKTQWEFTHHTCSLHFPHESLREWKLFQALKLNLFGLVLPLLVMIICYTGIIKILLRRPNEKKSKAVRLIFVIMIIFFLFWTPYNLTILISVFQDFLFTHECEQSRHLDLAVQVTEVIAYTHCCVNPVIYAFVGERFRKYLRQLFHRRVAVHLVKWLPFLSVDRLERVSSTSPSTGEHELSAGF
Summary of the method: (§1)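 Single-concentration screen at 1 μM against a broad panel of more than 50 targets (ion channels, transporters, chemokine receptors, other GPCRs), scored for significant inhibition.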

[5] = Induction of Cytochrome P450 up to 30 uM; assay type: ADME
[6] = molecular target: T4, C-C chemokine receptor type 2 (Mus musculus, UniProt P51683); assay: Antagonist activity at mouse CCR2; assay type: functional
T4 sequence (P51683 whole entry): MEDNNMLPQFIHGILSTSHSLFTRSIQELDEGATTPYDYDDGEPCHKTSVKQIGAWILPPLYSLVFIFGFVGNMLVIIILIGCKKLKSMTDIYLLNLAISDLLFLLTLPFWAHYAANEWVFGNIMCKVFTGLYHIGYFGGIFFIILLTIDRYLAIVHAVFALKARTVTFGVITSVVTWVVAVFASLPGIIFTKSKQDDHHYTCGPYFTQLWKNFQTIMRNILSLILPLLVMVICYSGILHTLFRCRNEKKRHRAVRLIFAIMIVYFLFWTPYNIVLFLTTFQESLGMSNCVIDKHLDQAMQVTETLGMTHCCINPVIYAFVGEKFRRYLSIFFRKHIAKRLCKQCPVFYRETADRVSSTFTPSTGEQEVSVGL
Summary of the method: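 Read-out was antagonism of CCR2-mediated chemotaxis in a mouse chemotaxis assay, with activity reported as IC50.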

Rattus norvegicus [7] = assay: AUC in rat at 10 mg/kg, po; assay type: ADME, organism-based, Plasma; set-up: dose 10 mg/kg, route oral; settings: in vivo
Summary of the method: (§2)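 Rats were dosed iv at 2 mg/kg and orally at 10 mg/kg. Plasma PK parameters derived: CL (L/h/kg), Vss (L/kg), t1/2 (h), Cmax (nM), Tmax (h), AUC (nM h) and oral F%.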

[8] = Cmax in dog at 10 mg/kg, po; assay type: ADME, organism-based, Canis lupus familiaris; set-up: dose 10 mg/kg, route oral; settings: in vivo
[9] = Tmax in dog at 10 mg/kg, po; assay type: ADME, organism-based, Canis lupus familiaris; set-up: dose 10 mg/kg, route oral; settings: in vivo
[10] = molecular target: T5, C-X-C chemokine receptor type 3 (Homo sapiens) (UniProt P49682); assay: Inhibition of CXCR3 at 1 uM; summary of the method: as §1
T5 sequence (whole entry): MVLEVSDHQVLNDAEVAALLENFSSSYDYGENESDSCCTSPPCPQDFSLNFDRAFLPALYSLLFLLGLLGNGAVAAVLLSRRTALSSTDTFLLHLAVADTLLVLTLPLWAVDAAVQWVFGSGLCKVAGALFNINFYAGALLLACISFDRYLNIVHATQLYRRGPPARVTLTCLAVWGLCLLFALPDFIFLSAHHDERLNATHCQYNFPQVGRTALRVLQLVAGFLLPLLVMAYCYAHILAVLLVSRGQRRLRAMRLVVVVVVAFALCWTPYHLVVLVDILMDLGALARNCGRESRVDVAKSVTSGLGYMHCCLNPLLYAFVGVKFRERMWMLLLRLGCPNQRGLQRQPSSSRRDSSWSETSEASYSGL

[11] = Drug metabolism in human S9 fraction assessed as glutathione adduct formation in the presence of NADPH; assay type: ADME, subcellular
Summary of the method: (§3)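 Test agent incubated with human liver S9 fraction plus glutathione as cofactor, run both with and without NADPH. Read-out was detection of glutathione adducts.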

[12] = Half life in dog at 2 mg/kg, iv; assay type: ADME, organism-based, Canis lupus familiaris; set-up: dose 2 mg/kg, route intravenous; settings: in vivo
Rattus norvegicus [13] = assay: Oral bioavailability in rat at 10 mg/kg; assay type: ADME, organism-based; settings: in vivo; summary of the method: as §2
[14] = Permeability across human Caco2 cells; assay type: ADME, cell-based; settings: Caco-2, read-out: permeability
[15] = molecular target: T2, Voltage-gated inwardly rectifying potassium channel KCNH2; assay: Inhibition of human ERG by patch clamp assay
[16] = Oral bioavailability in dog at 10 mg/kg; assay type: ADME, organism-based, Canis lupus familiaris; settings: in vivo
[17] = molecular target: T6, C-X-C chemokine receptor type 5 (Homo sapiens) (UniProt P32302); assay: Inhibition of CXCR5 at 1 uM; summary of the method: as §1
T6 sequence (whole entry): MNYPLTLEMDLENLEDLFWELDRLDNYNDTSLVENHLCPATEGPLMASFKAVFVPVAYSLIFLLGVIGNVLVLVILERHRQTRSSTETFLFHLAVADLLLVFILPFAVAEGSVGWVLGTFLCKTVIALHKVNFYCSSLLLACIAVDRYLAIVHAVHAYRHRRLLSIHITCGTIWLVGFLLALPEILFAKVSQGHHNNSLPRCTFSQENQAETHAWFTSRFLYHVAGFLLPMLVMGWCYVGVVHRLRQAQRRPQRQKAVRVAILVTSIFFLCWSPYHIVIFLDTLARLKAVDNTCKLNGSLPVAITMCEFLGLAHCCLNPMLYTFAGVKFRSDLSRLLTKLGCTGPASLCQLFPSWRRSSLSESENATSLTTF

[18] = Clearance in dog at 2 mg/kg, iv; assay type: ADME, organism-based, Canis lupus familiaris; set-up: dose 2 mg/kg, route intravenous; settings: in vivo
[19] = Half life in human liver microsomes; assay type: ADME, Microsome
[20] = Half life in rat at 10 mg/kg, po; assay type: ADME, organism-based; set-up: dose 10 mg/kg, route oral; settings: in vivo; summary of the method: as §2
[21] = Half life in dog at 10 mg/kg, po; assay type: ADME, organism-based, Canis lupus familiaris; set-up: dose 10 mg/kg, route oral; settings: in vivo
[22] = molecular target: C-C chemokine receptor type 5 (Homo sapiens) (UniProt P51681); assay: Inhibition of CCR5 at 1 uM; summary of the method: as §1
Chain of C-C chemokine receptor type 5 (Homo sapiens) (P51681 whole entry, looked up): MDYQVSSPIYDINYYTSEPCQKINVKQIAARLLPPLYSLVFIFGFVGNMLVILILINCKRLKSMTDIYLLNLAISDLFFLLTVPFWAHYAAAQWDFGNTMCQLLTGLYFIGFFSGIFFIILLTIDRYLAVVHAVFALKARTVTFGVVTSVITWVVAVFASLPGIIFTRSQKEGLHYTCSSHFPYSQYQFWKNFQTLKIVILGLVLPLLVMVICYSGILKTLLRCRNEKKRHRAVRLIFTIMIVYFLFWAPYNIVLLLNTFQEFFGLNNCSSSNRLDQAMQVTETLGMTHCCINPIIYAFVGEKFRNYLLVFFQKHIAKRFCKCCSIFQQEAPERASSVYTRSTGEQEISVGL

Rattus norvegicus [23] = assay: Half life in rat at 2 mg/kg, iv; assay type: ADME, organism-based; set-up: dose 2 mg/kg, route intravenous; settings: in vivo; summary of the method: as §2
[24] = Tmax in rat at 10 mg/kg, po; assay type: ADME, organism-based; set-up: dose 10 mg/kg, route oral; settings: in vivo; summary of the method: as §2
[25] = Fraction unbound in human serum; assay type: ADME, cell-free
[26] = molecular target: T7, C-C chemokine receptor type 2 (Rattus norvegicus, UniProt O55193); assay: Antagonist activity at rat CCR2; assay type: functional
T7 sequence (O55193 whole entry): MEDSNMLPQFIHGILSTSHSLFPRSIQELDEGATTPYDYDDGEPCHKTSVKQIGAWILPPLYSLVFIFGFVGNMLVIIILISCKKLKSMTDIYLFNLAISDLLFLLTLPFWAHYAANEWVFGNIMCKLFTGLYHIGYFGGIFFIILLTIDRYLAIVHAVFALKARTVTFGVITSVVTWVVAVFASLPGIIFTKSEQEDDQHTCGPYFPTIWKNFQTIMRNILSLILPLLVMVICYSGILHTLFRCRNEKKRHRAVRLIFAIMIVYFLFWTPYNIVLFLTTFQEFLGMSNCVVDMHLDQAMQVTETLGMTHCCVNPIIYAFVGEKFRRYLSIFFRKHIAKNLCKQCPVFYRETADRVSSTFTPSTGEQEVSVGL

[27] = molecular target: T4, C-C chemokine receptor type 2; assay: Binding affinity to mouse CCR2
Summary of the method: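 Mouse CCR2 binding assay, with affinity reported as IC50.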

[28] = AUC in dog at 10 mg/kg, po; assay type: ADME, organism-based, Canis lupus familiaris; set-up: dose 10 mg/kg, route oral; settings: plasma
Rattus norvegicus [29] = assay: Clearance in rat at 2 mg/kg, iv; assay type: ADME, organism-based; set-up: dose 2 mg/kg, route intravenous; settings: in vivo; summary of the method: as §2
Cytochrome P450 2C9 = Cytochrome P450 2C9 (Homo sapiens, UniProt P11712); assay: Inhibition of CYP2C9; assay type: ADME
Chain of Cytochrome P450 2C9 (P11712 whole entry): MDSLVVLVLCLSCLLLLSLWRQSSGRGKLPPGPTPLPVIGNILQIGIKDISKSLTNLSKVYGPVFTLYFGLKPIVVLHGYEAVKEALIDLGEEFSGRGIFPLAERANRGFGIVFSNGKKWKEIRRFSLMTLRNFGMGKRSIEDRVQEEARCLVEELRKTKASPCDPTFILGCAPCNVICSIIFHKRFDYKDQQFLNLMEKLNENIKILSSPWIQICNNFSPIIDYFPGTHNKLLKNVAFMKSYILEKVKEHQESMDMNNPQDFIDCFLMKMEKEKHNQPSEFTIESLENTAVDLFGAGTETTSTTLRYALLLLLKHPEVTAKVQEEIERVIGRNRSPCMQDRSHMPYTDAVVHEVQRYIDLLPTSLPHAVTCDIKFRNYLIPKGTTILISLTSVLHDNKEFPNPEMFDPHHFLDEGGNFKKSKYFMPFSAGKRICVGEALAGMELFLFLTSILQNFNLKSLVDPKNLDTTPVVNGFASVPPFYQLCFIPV

Cytochrome P450 1A2 = molecular target: T8, Cytochrome P450 1A2 (Homo sapiens, UniProt P05177); assay: Inhibition of CYP1A2; assay type: ADME
T8 sequence (P05177 whole entry): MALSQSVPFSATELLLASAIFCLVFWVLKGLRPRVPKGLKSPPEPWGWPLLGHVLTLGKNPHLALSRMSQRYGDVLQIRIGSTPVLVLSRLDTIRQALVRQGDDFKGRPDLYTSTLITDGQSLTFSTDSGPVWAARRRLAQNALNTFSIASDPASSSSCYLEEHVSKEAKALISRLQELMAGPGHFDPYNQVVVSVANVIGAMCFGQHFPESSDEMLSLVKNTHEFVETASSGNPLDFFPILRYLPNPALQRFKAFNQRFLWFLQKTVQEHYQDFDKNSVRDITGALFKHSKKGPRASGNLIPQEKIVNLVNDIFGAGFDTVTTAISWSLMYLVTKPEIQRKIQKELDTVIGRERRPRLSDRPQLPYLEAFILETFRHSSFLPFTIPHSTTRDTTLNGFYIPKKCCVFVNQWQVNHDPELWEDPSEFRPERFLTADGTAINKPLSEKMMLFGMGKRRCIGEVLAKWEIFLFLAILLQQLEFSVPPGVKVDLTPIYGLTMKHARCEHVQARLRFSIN

Cytochrome P450 2D6 = Cytochrome P450 2D6 (Homo sapiens, UniProt P10635); assay: Inhibition of CYP2D6; assay type: ADME
Chain of Cytochrome P450 2D6 (P10635 whole entry): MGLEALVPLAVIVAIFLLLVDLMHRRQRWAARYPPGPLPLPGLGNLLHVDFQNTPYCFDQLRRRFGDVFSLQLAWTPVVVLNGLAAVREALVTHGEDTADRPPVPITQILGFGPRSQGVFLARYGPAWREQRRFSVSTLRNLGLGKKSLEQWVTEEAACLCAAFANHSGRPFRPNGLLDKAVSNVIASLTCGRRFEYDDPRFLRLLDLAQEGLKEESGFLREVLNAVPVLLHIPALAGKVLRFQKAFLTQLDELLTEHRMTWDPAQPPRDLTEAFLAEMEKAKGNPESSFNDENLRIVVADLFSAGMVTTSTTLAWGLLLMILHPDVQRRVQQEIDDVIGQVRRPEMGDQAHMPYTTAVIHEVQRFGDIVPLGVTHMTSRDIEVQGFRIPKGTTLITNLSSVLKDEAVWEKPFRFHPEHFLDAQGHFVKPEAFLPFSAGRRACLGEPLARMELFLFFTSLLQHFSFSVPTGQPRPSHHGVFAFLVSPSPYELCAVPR

[30] = molecular target: T9, C-C chemokine receptor type 3 (Homo sapiens) (UniProt P51677); assay: Inhibition of CCR3 at 1 uM; summary of the method: as §1
T9 sequence (whole entry): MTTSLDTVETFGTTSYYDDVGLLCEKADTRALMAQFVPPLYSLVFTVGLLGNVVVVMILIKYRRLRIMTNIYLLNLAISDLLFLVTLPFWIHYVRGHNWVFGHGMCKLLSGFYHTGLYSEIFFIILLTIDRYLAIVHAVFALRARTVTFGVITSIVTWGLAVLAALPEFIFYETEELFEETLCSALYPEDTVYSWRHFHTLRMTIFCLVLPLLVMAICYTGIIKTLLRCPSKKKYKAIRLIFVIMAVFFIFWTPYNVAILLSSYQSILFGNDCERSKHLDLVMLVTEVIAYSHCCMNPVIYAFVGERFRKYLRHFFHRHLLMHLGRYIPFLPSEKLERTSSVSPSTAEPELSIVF

[31] = molecular target: T7, C-C chemokine receptor type 2; assay: Binding affinity to rat CCR2
Cytochrome P450 2C19 = Cytochrome P450 2C19 (Homo sapiens, UniProt P33261); assay: Inhibition of CYP2C19; assay type: ADME
Chain of Cytochrome P450 2C19 (P33261 whole entry): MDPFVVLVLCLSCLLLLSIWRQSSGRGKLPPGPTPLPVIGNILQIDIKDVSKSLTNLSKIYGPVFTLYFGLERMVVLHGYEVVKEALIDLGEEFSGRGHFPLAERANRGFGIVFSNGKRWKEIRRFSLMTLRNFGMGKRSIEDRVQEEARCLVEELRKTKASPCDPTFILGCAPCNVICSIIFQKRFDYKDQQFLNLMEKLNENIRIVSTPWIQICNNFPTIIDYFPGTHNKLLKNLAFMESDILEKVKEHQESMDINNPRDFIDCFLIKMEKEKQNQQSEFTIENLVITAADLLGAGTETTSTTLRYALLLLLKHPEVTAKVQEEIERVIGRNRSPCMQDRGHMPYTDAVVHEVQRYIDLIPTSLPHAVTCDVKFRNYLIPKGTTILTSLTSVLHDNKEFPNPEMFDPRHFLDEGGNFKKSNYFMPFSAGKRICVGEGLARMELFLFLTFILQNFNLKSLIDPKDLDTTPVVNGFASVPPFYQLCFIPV

[32] = Volume of distribution at steady state in dog at 2 mg/kg, iv; assay type: ADME, organism-based, Canis lupus familiaris; set-up: dose 2 mg/kg, route intravenous; settings: in vivo, read-out: Vdss
[33] = Cmax in rat at 10 mg/kg, po; assay type: ADME, organism-based; set-up: dose 10 mg/kg, route oral; settings: in vivo; summary of the method: as §2
hERG (KCNH2) = hERG (KCNH2) (Homo sapiens, UniProt Q12809); assay: Inhibition of human ERG at 10 uM by patch clamp assay
Chain of hERG (KCNH2) (Q12809 whole entry): as the sequence (Q12809 whole entry) above

[34] = Drug metabolism in human S9 fraction assessed as glutathione adduct formation in the absence of NADPH; assay type: ADME, subcellular; summary of the method: as §3

IC50 [1]: 29 nM | IC50 [2]: 5.4 nM
Structure (SMILES): O=C(C1CCN(c2nccc(C(F)(F)F)n2)CC1)N1CC[C@H](N[C@H]2CC[C@@](O)(c3ccc(-c4ncccn4)cn3)CC2)C1

IC50 [1]: 40 nM | IC50 [2]: 10 nM
Structure (SMILES): O=C(C1CCN(c2cc(C(F)(F)F)ncn2)CC1)N1CC[C@H](N[C@H]2CC[C@@](O)(c3ccc(-c4ncccn4)cn3)CC2)C1
IC50 [3]: > 30000 nM

IC50 [1]: 33 nM | IC50 [2]: 11 nM
Structure (SMILES): N#Cc1ccnc(N2CCC(C(=O)N3CC[C@H](N[C@H]4CC[C@@](O)(c5ccc(-c6ncccn6)cn5)CC4)C3)CC2)c1

The remaining lines, values behind:

Structure (SMILES): O=C(N1CC[C@H](N[C@H]2CC[C@@](O)(c3ccc(-c4ncccn4)cn3)CC2)C1)C1(O)CCN(c2cc(C(F)(F)F)ccn2)CC1
IC50 [1]: 33 nM | IC50 [2]: 3.3 nM | IC50 [3]: > 30000 nM

Structure (SMILES): O=C(NCC(=O)N1CC[C@H](N[C@H]2CC[C@@](O)(c3ccc(-c4ncccn4)cn3)CC2)C1)c1cccc(C(F)(F)F)c1 [PF-4136309]
inhibition [4]: inactive | Activity [5]: Not Active | IC50 [6]: 16 nM | AUC (Rattus norvegicus [7]): 2.723 µM·h | Cmax [8]: 20 µM | Tmax [9]: 0.25 h | inhibition [10]: inactive | Drug metabolism [11]: Not Active | half-life [12]: 2.4 h | F (Rattus norvegicus [13]): 78% | Papp [14]: 3.1 ×10⁻⁶ cm/s | IC50 [15]: 20000 nM | bioavailability [16]: 78% | inhibition [17]: inactive | clearance [18]: 7.67 mL/min/kg | half-life [19]: 1.48 h | half-life [20]: 2.5 h | half-life [21]: 3.2 h | inhibition [22]: inactive | t1/2 (Rattus norvegicus [23]): 2.5 h | Tmax [24]: 1.2 h | fraction unbound [25]: 0.23 | IC50 [26]: 2.8 nM | IC50 [27]: 17 nM | AUC [28]: 35.6 µM·h | CL (Rattus norvegicus [29]): 23.5 mL/min/kg | IC50 (Cytochrome P450 2C9): > 30000 nM | IC50 (Cytochrome P450 1A2): > 30000 nM | IC50 (Cytochrome P450 2D6): > 30000 nM | inhibition [30]: inactive | IC50 [31]: 13 nM | IC50 (Cytochrome P450 2C19): > 30000 nM | Vd [32]: 0.62 L/kg | Cmax [33]: 0.61 µM | inhibition at 10 µM (hERG (KCNH2)): 35% | Drug metabolism [34]: Not Active | IC50 [3]: > 30000 nM
